Screens (PubChem)
An excerpt weighted towards active compounds, which were near 1.6% of everything screened.
TPT1 inh = Candida albicans TPT1 enzyme inhibitors, primary screen, biochemical, fluorescence polarization; tRNA 2'-phosphotransferase TPT1 (Candida albicans SC5314); inhibition, % at 5 µM; AID 1962, 2009; hit rate 0.81% among 300,000; recombinant caTPT1, FP RNA substrate dephosphorylation;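 active = inhibition above the mean of all tested compounds plus 3 SD, set per screening campaign, cut at about 24% in these data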
CSN inh = inhibitors of CSN-mediated cullin deneddylation, primary screen, biochemical, fluorescence polarization, uHTS | COP9 signalosome complex subunit 5 (Homo sapiens), Q92905 | Purified CSN, SCF-Nedd8-OG deneddylation | inhibition, % at 12.5 µM | hit rate 0.38% among 360,000 | AID 651999, 2013;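 active = pattern-corrected inhibition above about 35%, with an unprinted fluorescence ratio check between 0.5 and 1.5, limit read from the data, passing the limit was not always enough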
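Test system: purified human Csn5 enzyme expressed in HEK293T cells. Amount: 0.24 nM enzyme. Reagent: SCFSkp2-Nedd8OG substrate at 10 nM final. Schedule: 90 min incubation of compound, enzyme and substrate at room temperature. Detection: fluorescence polarization. Read-out: % inhibition of substrate cleavage by Csn5.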
SENP1 inh = human SENP1 catalytic domain inhibitors, primary screen, biochemical, FRET, uHTS. recombinant SENP1 catalytic domain, CyPet-SUMO1-YPet FRET cleavage. inhibition, % at 10 µM. hit rate 0.21% among 360,000. Sentrin-specific protease 1 (Homo sapiens), Q9P0U3;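 active = inhibition at least 30% at 10 µM, raw YFP signal under a set limit, fluorescence ratio 0.5 to 1.5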
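system = hSENP1 catalytic domain, recombinant | reagent = SFCypet-SUMO1-SFYpet substrate at 25 nM | doses = one dose per compound, 10 µM, 0.5% DMSO | incubation = enzyme reaction for 50 min at room temperature, dark | measured by = FRET, CFP and YFP emission | controls = no-enzyme low, enzyme-DMSO high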
HNF4A DNA FP = change in binding of human HNF4A to DNA, primary screen, biochemical, fluorescence polarization, FITC-DNA. AID 1224865, 2016. Hepatocyte nuclear factor 4-alpha (Homo sapiens), P41235. 1 h. activity change, % at 10 µM. hit rate 0.3% among 360,000; in the data active = activity change above about 30%, passing the limit was not always enough
Rpn11 inh = Rpn11 (PSMD14) deubiquitinase inhibitors, primary screen, biochemical, fluorescence polarization, uHTS. human 26S proteasome, Ub4-pepOG fluorescence polarization; 20S core pre-blocked with epoxomicin. 26S proteasome non-ATPase regulatory subunit 14 (Homo sapiens), O00487. hit rate 0.59% among 360,000. inhibition, % at 20 µM;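 active = inhibition at 20 µM, scaled to each plate's controls, above about 33%, limit read from the data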
Rpn11 confirm = Rpn11 (PSMD14) deubiquitinase inhibitors, confirmation, biochemical, fluorescence polarization, single concentration; hit rate 29% among 1,900; shares compounds with Rpn11 inh; purified human 26S proteasome, Ub4-pepOG fluorescence polarization; proteasome pretreated with epoxomicin; inhibition, % at 20 µM
MMP-2 inh = MMP-2 enzyme inhibition, confirmation, counter-screen for RPN11 inhibitor project, biochemical, fluorescence, single concentration; inhibition, % at 20 µM; hit rate 4% among 1,900; AID 602330, 2012; recombinant MMP-2, FRET peptide cleavage fluorescence; shares compounds with Rpn11 inh;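 also: human MMP-2 activated beforehand with APMA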
Thrombin inh = bovine thrombin protease inhibition, confirmation, counter-screen for Rpn11 inhibitor project, biochemical, fluorescence polarization, single concentration. shares compounds with Rpn11 inh. bovine thrombin cleavage of Ub4-pepOG. inhibition, % at 20 µM. hit rate 13% among 1,900. AID 602333, 2012;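 active = mean inhibition at least 40% at 20 µM, or signal 3 deviations below plate average, so some actives read negative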
Target sequence (P00735 whole entry, looked up): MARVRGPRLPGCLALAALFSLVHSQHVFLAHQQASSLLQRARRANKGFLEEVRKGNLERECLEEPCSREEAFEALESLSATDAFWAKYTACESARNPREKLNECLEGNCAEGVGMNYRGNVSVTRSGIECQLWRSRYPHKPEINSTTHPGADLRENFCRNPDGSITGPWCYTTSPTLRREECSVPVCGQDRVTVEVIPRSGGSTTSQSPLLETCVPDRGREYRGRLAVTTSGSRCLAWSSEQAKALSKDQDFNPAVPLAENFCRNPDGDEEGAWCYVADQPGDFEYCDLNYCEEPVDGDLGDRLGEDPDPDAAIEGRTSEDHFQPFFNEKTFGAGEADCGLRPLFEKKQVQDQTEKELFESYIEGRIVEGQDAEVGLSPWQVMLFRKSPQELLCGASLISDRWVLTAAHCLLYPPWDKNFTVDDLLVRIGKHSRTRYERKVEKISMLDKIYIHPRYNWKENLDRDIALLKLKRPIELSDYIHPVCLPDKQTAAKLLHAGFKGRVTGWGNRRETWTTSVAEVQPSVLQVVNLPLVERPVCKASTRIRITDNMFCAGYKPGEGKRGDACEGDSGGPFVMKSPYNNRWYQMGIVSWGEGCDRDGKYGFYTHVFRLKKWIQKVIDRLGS
Numbers stand for hits; i = inactive; nt = no result given. Rule as the data show it, unless noted: active = inhibition above about 40%; inactive = the rest.

SMILES	TPT1 inh	CSN inh	SENP1 inh	HNF4A DNA FP	Rpn11 inh	Rpn11 confirm	MMP-2 inh	Thrombin inh
CCNc1nc(SCCOc2ccc(Cl)cc2Cl)nc(N(C)C)n1	nt	i	i	i	i	nt	nt	nt
CCC(C)c1ccc(NC(=S)N2CCN(C(=O)C3CCCO3)CC2)cc1 (centres undefined)	i	i	i	i	i	nt	nt	nt
Cc1cc(-c2ccccc2)nc2oc(C(=O)NN)c(N)c12	i	i	i	i	i	nt	nt	nt
Cc1ccc(NC(=O)C2CCN(S(=O)(=O)c3ccc4c(c3)NC(=O)C(C)S4)CC2)cc1Cl (centres undefined)	i	i	i	i	41.6	44.5	i	i
N#CCC(=O)c1ccccc1Oc1ccc(Cl)cc1	i	i	i	i	65.0	i	i	i
CCOc1ccc(N2CC(C(=O)NNC(=O)c3ccc(Br)cc3)CC2=O)cc1 (centres undefined)	i	i	i	i	i	nt	nt	nt
COc1ccc(CC(=O)NC(C)c2ccc(S(N)(=O)=O)cc2)cc1S(=O)(=O)N1CCOCC1 (centres undefined)	i	i	i	i	i	nt	nt	nt
NC(=O)N/N=C/c1sc(N2CCCCC2)nc1-c1cccs1	i	i	i	i	55.7	i	i	i
CCCCNc1ccc(C(CC(N)=O)NC(=O)Cc2ccc(Br)cc2)cc1[N+](=O)[O-] (centres undefined)	i	i	i	i	i	nt	nt	nt
Nc1c(C(=O)NCc2ccc3c(c2)OCO3)c2nc3ccccc3nc2n1CCCN1CCOCC1	i	i	i	i	50.7	i	i	i
ClN=C1C=CC=CC1=NCl	nt	i	i	i	i	nt	nt	nt
COc1ccc(Cn2cc(CN3CC(N(C)C)CS3(=O)=O)nn2)cc1 (centres undefined)	nt	i	i	i	nt	nt	nt	nt
FC(F)(F)c1cnc(Sc2nc3nccc(-c4ccc(Cl)cc4)n3n2)c(Cl)c1	i	i	i	i	i	nt	nt	nt
COc1ccc(OC)c(/C=N/NC(=O)CNC(=O)c2ccc(S(=O)(=O)N3CCOCC3)cc2)c1	i	i	i	i	i	nt	nt	nt
CCOC(=O)c1sc2nc(CN3CCN(c4cccc(C(F)(F)F)c4)CC3)[nH]c(=O)c2c1C	i	i	i	i	49	i	i	i
CNc1ncnc2c1ncn2[C@H]1CN(Cc2ccncc2)C[C@@H](CO)O1	nt	i	i	i	i	nt	nt	nt
O=C(N/N=C/c1cc([N+](=O)[O-])ccc1O)c1cc(-c2ccccc2)nc2ccccc12	i	i	i	i	42	43	i	i
Cc1ccc(NC(=O)CSc2ncnc3ccccc23)cc1S(=O)(=O)N1CCCCCC1	i	i	i	i	42.7	i	50.0	i
O=C(N/N=C/c1ccc(N2CCOCC2)cc1)c1ccc(NS(=O)(=O)c2cccs2)cc1	i	i	i	i	i	nt	nt	nt
O=S(=O)(c1ccc(Br)s1)N1CCN(c2ccccc2)CC1	i	i	i	31.5	51.6	i	i	i
COC(=O)c1sc2nc(CN3CCN(c4cccc(C(F)(F)F)c4)CC3)[nH]c(=O)c2c1C	i	i	i	i	62	i	i	i
CC(C)CC(=O)NC(=S)Nc1ccc(NC(=O)c2ccco2)cc1	i	i	i	i	i	nt	nt	nt
COc1ccc(Nc2nc3ccc(C)cc3cc2C#N)c(OC)c1	i	i	i	i	42	i	i	i
CCCOc1ccc(-c2nc(C#N)c(N3CCN(C)CC3)o2)cc1	i	i	i	i	i	nt	nt	nt
Cn1c(=O)[nH]c(=O)c2cc(C(=O)c3cc(F)ccc3O)cnc21	i	i	i	i	67.7	i	i	i
SMILES	TPT1 inh	CSN inh	SENP1 inh	HNF4A DNA FP	Rpn11 inh	Rpn11 confirm	MMP-2 inh	Thrombin inh
N=c1c(C(=O)NC2CCCCC2)cc2c(=O)n3ccccc3nc2n1Cc1ccc(F)cc1	i	i	i	i	51	i	i	i
Cc1ccc(NC(=O)Cn2nc(-c3ccccc3Cl)ccc2=O)c(Br)c1	i	i	i	i	i	nt	nt	nt
CCOc1cccc(C(=O)Nc2ccc(N(CC)CC)cc2)c1	i	i	i	i	i	nt	nt	nt
Oc1ccc(C=Nc2ccc(N3CCOCC3)cc2)c(O)c1	i	i	i	i	i	nt	nt	nt
CC(C)CN1CCN(Cc2c[nH]c3ccccc23)CC1CCO (centres undefined)	i	i	i	i	i	nt	nt	nt
COc1ccc2[nH]c3c(NCCC4=CCCCC4)ncnc3c2c1	nt	i	i	i	i	nt	nt	nt
Cc1cc(NS(=O)(=O)c2ccc(Nc3nc(-c4sc(N)nc4C)cs3)cc2)no1	i	73	i	i	55	i	i	i
O=C(CCC(=O)Nc1ccccc1Cl)NNC(=O)c1ccco1	i	i	i	i	48.0	i	i	i
CC(C)(C)c1ccc(C(=O)N2CCC2(C)C(=O)NCc2ccc3c(c2)OCO3)cc1 (centres undefined)	nt	i	i	i	i	nt	nt	nt
Cc1ccc(-n2nnc3c(=O)n(CC(=O)NCc4ccccc4)cnc32)cc1	i	i	i	i	43.0	48.6	i	i
Cc1cnc(NC(=O)c2cccc(S(=O)(=O)N3CCOCC3)c2)s1	nt	i	i	i	i	nt	nt	nt
COc1ccc(-c2nnc(SCC(=O)NCc3cccs3)n2C(C)C)cc1	i	i	i	i	38.7	i	i	i
O=[N+]([O-])c1ccc(NN=C(Oc2ccccc2)c2ccc([N+](=O)[O-])cc2)cc1	nt	i	i	i	42.1	i	i	i
Cc1ccccc1OCCOC(=O)c1ccc(S(=O)(=O)N2CCCC2)cc1	nt	i	i	i	i	nt	nt	nt
O=C(Cn1cnc2c(nnn2-c2ccccc2)c1=O)NCc1ccc(F)cc1	i	i	i	i	72.6	61.4	45.6	i
Cc1ccc2nc3sc(C(=O)N4CCOCC4)c(N)c3cc2c1	i	i	i	i	i	nt	nt	nt
COc1ccccc1CNC(=O)c1c(N)n(CCCN2CCOCC2)c2nc3ccccc3nc12	nt	i	i	i	i	nt	nt	nt
